In ChEMBL document CHEMBL1122480, “Synthesis and pharmacological studies of 4,4-disubstituted piperidines: a new class of compounds with potent analgesic properties” (J Med Chem, 1983):

Experiments:
Mus musculus [1] = experiment: Analgesic activity using PQW test, oral administration; format: functional
Procedure, shortened: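 Oral drug in mice, followed by phenylbenzoquinone-induced writhing. Analgesia is scored as fewer abdominal contractions in a group of five animals than in a control group. ED50 is the dose that reduces contractions by 50%, estimated graphically by the Litchfield method. Otherwise the percentage of animals showing analgesia is given.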

Mus musculus [2] = experiment: Analgesic activity in tail flick test, subcutaneous administration; format: functional
Procedure, shortened: (§1)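 Mouse tail-flick test against a noxious heat stimulus (D'Amour–Smith method), with drug given by the stated route. […] Where no exact ED50 was obtained, the percentage of animals showing analgesia is reported.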

Mus musculus [3] = experiment: 5 HTP (5-hydroxytryptophan) antagonism in mouse 0.5 hr after subcutaneous administration (0.003-0.1 dose range).; format: functional; conditions: sc
Procedure, shortened: (§2)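 Mice received drug sc over the stated dose range, then DL-5-hydroxytryptophan to induce head twitches. ED50 is the dose that cut the mean number of head twitches by 50% versus a saline-treated control group (N = 5-10). It was estimated graphically by the Litchfield method.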

Mus musculus [4] = experiment: Analgesic activity in tail flick test, oral administration; format: functional; procedure, shortened: as §1
Opioid receptor [5] = target: T1, Opioid receptor (Rattus norvegicus, UniProt P33533+P34975+P33535); experiment: Inhibition of [3H]naloxone binding to rat brain membrane with 100 mM NaCl.
Opioid receptor [6] = target: T1, Opioid receptor; experiment: Inhibition of [3H]-Naloxone binding to rat brain membrane without NaCl
[7] = target: T2, Serotonin (5-HT) receptor (Homo sapiens) (UniProt P30939+P41595+Q13639+P28222+P46098+P08908+P28221+P28223+P28335+P28566+P34969+P50406+P47898+A5X5Y0+O95264+Q70Z44+Q8WXA8); experiment: Serotonin antagonism in guinea pig 0.5 hr after oral administration.; format: functional, organism-based; conditions: Cavia porcellus; target entry is the homologue from another species
Procedure, shortened: (§3)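 Guinea pigs were protected against a lethal serotonin dose, per the cited Roemer and Weidmann method. Test substance was given subcutaneously or orally, as named in each line. Protection was assessed at the stated interval after dosing (0.5, 6 or 24 h). ED50 (mg/kg) was estimated graphically by the Litchfield method.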

[8] = target: T2, Serotonin (5-HT) receptor (Homo sapiens); experiment: Serotonin antagonism in guinea pig 0.5 hr after subcutaneous administration.; format: functional, organism-based; conditions: Cavia porcellus; target entry is the homologue from another species; procedure, shortened: as §3
[9] = target: T2, Serotonin (5-HT) receptor (Homo sapiens); experiment: Serotonin antagonism in guinea pig 24 hr after oral administration.; format: functional, organism-based; conditions: Cavia porcellus; target entry is the homologue from another species; procedure, shortened: as §3
[10] = target: T2, Serotonin (5-HT) receptor (Homo sapiens); experiment: Serotonin antagonism in guinea pig 24 hr after subcutaneous administration.; format: functional, organism-based; conditions: Cavia porcellus; target entry is the homologue from another species; procedure, shortened: as §3
[11] = target: T2, Serotonin (5-HT) receptor (Homo sapiens); experiment: Serotonin antagonism in guinea pig 6 hr after oral administration.; format: functional, organism-based; conditions: Cavia porcellus; target entry is the homologue from another species; procedure, shortened: as §3
[12] = target: T2, Serotonin (5-HT) receptor (Homo sapiens); experiment: Serotonin antagonism in guinea pig 6 h after subcutaneous administration.; format: functional, organism-based; conditions: Cavia porcellus; target entry is the homologue from another species; procedure, shortened: as §3
Mus musculus [13] = experiment: 5 HTP (5-hydroxytryptophan) antagonism in mouse 0.5 h after subcutaneous administration (0.03-0.1 dose range).; format: functional; conditions: sc; procedure, shortened: as §2
Mus musculus [14] = experiment: 5 HTP (5-hydroxytryptophan) antagonism in mouse 0.5 hr after subcutaneous administration (0.01-0.3 dose range).; format: functional; conditions: sc; procedure, shortened: as §2
[15] = Mus musculus, po, read-out: ED50
[16] = Mus musculus, Tail, sc, read-out: ED50
[17] = Mus musculus, Tail, po, read-out: ED50

| SMILES | ED50 (Mus musculus [1]; [15]) [mg/kg] | ED50 (Mus musculus [2]; [16]) [mg/kg] | ED50 (Mus musculus [4]; [17]) [mg/kg] | also measured |
| --- | --- | --- | --- | --- |
| C=CCN1CCC(O)(C(C)C(=O)N(C)C2CCCCC2)CC1.O=C(O)/C=C/C(=O)O (stereo unspecified) | 1 | 32 | – | – |
| COc1ccccc1NC(=O)C(C)(C)C1(O)CCN(CCc2ccccc2Cl)CC1.Cl | < 56 | > 32 | – | – |
| CN1CCC(=C2c3ccccc3C=Cc3ccccc32)CC1 [CYPROHEPTADINE] | – | – | – | ED50 (Mus musculus [3]): 0.015 mg/kg |
| C#CCN(C(=O)C(C)C1(O)CCN(CCc2ccccc2Cl)CC1)c1ccccc1OC.O=C(O)/C=C\C(=O)O (stereo unspecified) | 0.56 | 0.13 | 5.4 | IC50 (Opioid receptor [5]): 4.2 nM; IC50 (Opioid receptor [6]): 0.41 nM |
| CCN(C(=O)C(C)(C)C1(O)CCN(CCc2ccccc2Cl)CC1)c1ccccc1OC.O=C(O)/C=C/C(=O)O | > 18 | > 56 | > 100 | IC50 (Opioid receptor [5]): 35 nM; IC50 (Opioid receptor [6]): 7.5 nM |
| C=CCN(C(=O)C(C)C1(O)CCN(CCc2ccccc2Cl)CC1)C1CCCCC1.O=C(O)/C=C\C(=O)O (stereo unspecified) | < 32 | 4 | – | IC50 (Opioid receptor [5]): 20 nM; IC50 (Opioid receptor [6]): 2.4 nM |
| CC(C(=O)N(C)C1CCCCC1)C1(O)CCN(CCc2ccccc2Cl)CC1.O=C(O)/C=C\C(=O)O (single isomer, unassigned; (-)) | – | – | – | ED50 (Mus musculus [1]): 20 mg/kg; ED50 (Mus musculus [4]): 100 mg/kg; ED50 (Mus musculus [2]): 42 mg/kg |
| COc1ccccc1NC(=O)C(C)C1(O)CCN(CCc2ccccc2Cl)CC1.O=C(O)/C=C/C(=O)O (stereo unspecified) | 5.6 | > 18 | – | – |
| CN(C(=O)C1(C2(O)CCN(CCc3ccccc3Cl)CC2)CC1)C1CCCCC1.O=C(O)/C=C\C(=O)O | > 56 | 10 | – | – |
| CN(C(=O)CC1(O)CCN(CCc2ccccc2Cl)CC1)C1CCCCC1.Cl | > 18 | > 3.2 | < 56 | – |
| Br.COc1cccc(CCN2CCC(O)(C(C)C(=O)N(C)C3CCCCC3)CC2)c1 (stereo unspecified) | > 18 | 18 | – | – |
| CCCCN(CCCC)C(=O)C(C)C1(O)CCN(CCc2ccccc2Cl)CC1.O=C(O)/C=C/C(=O)O (stereo unspecified) | < 30 | < 50 | < 100 | – |
| C=CCN(C(=O)C(C)C1(O)CCN(CCc2ccccc2Cl)CC1)c1ccccc1OC.O=C(O)/C=C\C(=O)O (stereo unspecified) | 0.56 | 0.09 | 7.6 | IC50 (Opioid receptor [5]): 2.9 nM; IC50 (Opioid receptor [6]): 0.41 nM |
| CN(C(=O)C(C)(C)C1(O)CCN(CCc2ccccc2Cl)CC1)C1CCCCC1 [PIPRADIMADOL] | 26 | 21 | > 100 | ED50 [7]: 0.103 mg/kg; ED50 [8]: 0.055 mg/kg; ED50 [9]: 0.135 mg/kg; ED50 [10]: > 0.1 mg/kg; ED50 [11]: 0.14 mg/kg; ED50 [12]: 0.05 mg/kg; ED50 (Mus musculus [13]): 0.1 mg/kg; IC50 (Opioid receptor [5]): 825 nM; IC50 (Opioid receptor [6]): 550 nM |
| CCN(C(=O)C(C)C1(O)CCN(CCc2ccccc2Cl)CC1)c1ccccc1OC.O=C(O)/C=C/C(=O)O (stereo unspecified) | 56 | 0.07 | 4.9 | ED50 (Mus musculus [13]): 0.07 mg/kg; IC50 (Opioid receptor [5]): 6.3 nM; IC50 (Opioid receptor [6]): 0.94 nM |
| CCCN(C(=O)C(C)C1(OC(=O)CC)CCN(CCc2ccccc2Cl)CC1)c1ccccc1OC.O=C(O)/C=C\C(=O)O (stereo unspecified) | 1 | 32 | 100 | – |
| CC(C(=O)N(C)C1CCCCC1)C1(O)CCN(CCc2ccccc2)CC1.Cl (stereo unspecified) | 18 | 18 | > 56 | – |
| CCCN(C(=O)C(C)C1(O)CCN(CCc2ccccc2Cl)CC1)C1CCCCC1 (stereo unspecified) | < 32 | > 10 | 56 | – |
| CC(C(=O)N(C)C1CCCCC1)C1(O)CCN(CCc2ccccc2Cl)CC1 (stereo unspecified) [PIPRAMADOL] | 10 | 3.8 | 100 | – |
| CC(C(=O)N(C)C1CCCCC1)C1(O)CCN(C)CC1.Cl (stereo unspecified) | > 56 | > 56 | > 100 | – |
| CC(C(=O)N(C)c1ccc(Cl)cc1)C1(O)CCN(CCc2ccccc2Cl)CC1.O=C(O)/C=C/C(=O)O (stereo unspecified) | 9.7 | 6.8 | > 56 | – |

| SMILES | ED50 (Mus musculus [1]; [15]) [mg/kg] | ED50 (Mus musculus [2]; [16]) [mg/kg] | ED50 (Mus musculus [4]; [17]) [mg/kg] | also measured |
| --- | --- | --- | --- | --- |
| CC(C(=O)N(C1CCCCC1)C(C)(C)C)C1(O)CCN(CCc2ccccc2Cl)CC1.O=C(O)/C=C/C(=O)O (stereo unspecified) | < 56 | > 10 | > 56 | – |
| CC(C(=O)N(C)c1cccc(O)c1)C1(O)CCN(CCc2ccccc2Cl)CC1.O=C(O)/C=C/C(=O)O (stereo unspecified) | > 18 | > 56 | – | – |
| CN(C(=O)C1(C2(O)CCN(CCc3ccccc3Cl)CC2)CCCC1)C1CCCCC1.O=C(O)/C=C/C(=O)O | > 56 | > 56 | 100 | – |
| CCC(=O)OC1(C(C)C(=O)N(C)C2CCCCC2)CCN(CCc2ccccc2Cl)CC1 (stereo unspecified) | < 56 | < 3.2 | – | – |
| CN1CCC(=C2c3ccccc3CCc3sccc32)CC1 [PIZOTYLINE] | – | – | – | ED50 (Mus musculus [3]): 0.015 mg/kg |
| COc1ccccc1N(C)C(=O)C(C)C1(O)CCN(CCc2ccccc2Cl)CC1.O=C(O)/C=C\C(=O)O (stereo unspecified) | 18 | 0.68 | > 18 | IC50 (Opioid receptor [5]): 51 nM; IC50 (Opioid receptor [6]): 3.3 nM |
| CCOc1ccccc1N(CC)C(=O)C(C)C1(O)CCN(CCc2ccccc2Cl)CC1 (stereo unspecified) | 1.8 | 0.26 | 10 | IC50 (Opioid receptor [5]): 1.8 nM; IC50 (Opioid receptor [6]): 0.55 nM |
| CCCCNC(=O)C(C)C1(O)CCN(CCc2ccccc2Cl)CC1 (stereo unspecified) | > 32 | > 18 | < 100 | – |
| CC(C(=O)N(C)C1CCCCC1)C1CCN(CCc2ccccc2Cl)CC1.Cl (stereo unspecified) | < 18 | 2.9 | 37 | – |
| CCCN(C(=O)C(C)C1(O)CCN(CCc2ccccc2Cl)CC1)c1ccccc1OC.O=C(O)/C=C/C(=O)O (stereo unspecified) | 1.8 | 0.11 | 5.4 | ED50 (Mus musculus [3]): 0.015 mg/kg; IC50 (Opioid receptor [5]): 0.66 nM; IC50 (Opioid receptor [6]): 0.51 nM |
| CC(C(=O)N(C1CCCCC1)C1CCCCC1)C1(O)CCN(CCc2ccccc2Cl)CC1.Cl (stereo unspecified) | < 56 | > 56 | > 100 | – |
| CCOc1ccccc1N(C)C(=O)C(C)C1(O)CCN(CCc2ccccc2Cl)CC1.O=C(O)/C=C/C(=O)O (stereo unspecified) | 1.8 | 0.51 | < 32 | IC50 (Opioid receptor [5]): 10 nM; IC50 (Opioid receptor [6]): 0.98 nM |
| CN1CC[C@]23c4c5ccc(O)c4O[C@H]2[C@@H](O)C=C[C@H]3[C@H]1C5 [MORPHINE] | 1.4 | 3.4 | 23 | – |
| Br.CC(C)C(C(=O)N(C)C1CCCCC1)C1(O)CCN(CCc2ccccc2Cl)CC1 (stereo unspecified) | < 56 | > 56 | > 100 | – |
| CC(C(=O)N(C)C1CCCCC1)C1(O)CCN(CCc2ccccc2Cl)CC1 (stereo in doubt; 15) | – | – | – | ED50 [7]: 0.01 mg/kg; ED50 [8]: 0.015 mg/kg; ED50 [9]: 0.045 mg/kg; ED50 [10]: 0.028 mg/kg; ED50 [11]: 0.009 mg/kg; ED50 [12]: 0.007 mg/kg |
| Br.CCCCCCCN1CCC(O)(C(C)C(=O)N(C)C2CCCCC2)CC1 (stereo unspecified) | > 56 | > 56 | > 100 | – |
| CC(C(=O)NC1CCCCC1)C1(O)CCN(CCc2ccccc2Cl)CC1.O=C(O)/C=C\C(=O)O (stereo unspecified) | > 56 | > 3.2 | < 56 | – |
| Cc1ccc(CCN2CCC(O)(C(C)C(=O)N(C)C3CCCCC3)CC2)cc1.Cl (stereo unspecified) | < 56 | > 3.2 | 100 | – |
| CC(C(=O)N(C)C1CCCCC1)C1(O)CCN(CCc2ccccc2Cl)CC1.O=C(O)/C=C\C(=O)O (stereo in doubt; 15) | 10.8 | – | – | ED50 (Mus musculus [4]): 22 mg/kg; ED50 (Mus musculus [2]): 3.2 mg/kg; ED50 (Mus musculus [14]): 0.07 mg/kg; IC50 (Opioid receptor [5]): 450 nM; IC50 (Opioid receptor [6]): 45 nM |
| CCCCC(C(=O)N(C)C1CCCCC1)C1(O)CCN(CCc2ccccc2Cl)CC1.O=C(O)/C=C/C(=O)O (stereo unspecified) | > 56 | > 56 | > 100 | – |
